According to ChEMBL document CHEMBL3286128 (J Med Chem, 2014):
Calls of active or inactive are those of the source. The rule behind the calls is not given here.

How the values were obtained:
[1] = system: Human immunodeficiency virus 1; test: Antiviral activity against HIV-1 harboring wild type integrase infected in human HOS cells pretreated with compound for 3 hrs by single-round HIV-1 infectivity assay; type: functional, organism-based; conditions: Human immunodeficiency virus 1, HOS
[2] = system: Human immunodeficiency virus 1; test: Antiviral activity against raltegravir-resistant HIV-1 harboring integrase G140S/Q148H double mutant infected in human HOS cells pretreated with compound for 3 hrs by single-round HIV-1 infectivity assay; type: functional, organism-based; conditions: Human immunodeficiency virus 1, HOS
[3] = system: Human immunodeficiency virus 1; test: Ratio of EC50 for raltegravir-resistant HIV-1 harboring integrase G140S/Q148H double mutant infected in human HOS cells to EC50 for HIV-1 harboring integrase wild type integrase infected in human HOS cells; type: functional
[4] = system: Human immunodeficiency virus 1; test: Ratio of EC50 for raltegravir-resistant HIV-1 harboring integrase Y143R mutant infected in human HOS cells to EC50 for HIV-1 harboring integrase wild type integrase infected in human HOS cells; type: functional
[5] = Selectivity index, ratio of CC50 for human HOS cells to EC50 for HIV-1 harboring wild type integrase infected in human HOS cells; type: toxicity, cell-based; conditions: read-out: Ratio CC50/EC50
Method in brief: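 HOS cells were exposed to compound and viability was read as ATP level by luciferase reporter. SI is CC50 divided by WT-vector EC50.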

[6] = system: Human immunodeficiency virus 1; test: Antiviral activity against raltegravir-resistant HIV-1 harboring integrase Y143R mutant infected in human HOS cells pretreated with compound for 3 hrs by single-round HIV-1 infectivity assay; type: functional, organism-based; conditions: Human immunodeficiency virus 1, HOS
[7] = Retention time of the compound by HPLC analysis; type: physicochemical
Method in brief: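 Preparative HPLC run as a linear gradient of solvent B over 30 min, starting at 30% B and ending at 70% or 80% B depending on the compound. Retention time was taken at elution.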

[8] = system: Human immunodeficiency virus 1; test: Antiviral activity against raltegravir-resistant HIV-1 harboring integrase N155H mutant infected in human HOS cells pretreated with compound for 3 hrs by single-round HIV-1 infectivity assay; type: functional, organism-based; conditions: Human immunodeficiency virus 1, HOS
HOS = test: Cytotoxicity against human HOS cells assessed as ATP level by luciferase reporter assay; type: cell-based
Method in brief: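 HOS cells were exposed to compound and viability was read as ATP level by luciferase reporter. […] SI is CC50 divided by WT-vector EC50.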

[9] = molecular target: T1, Human immunodeficiency virus type 1 integrase (Human immunodeficiency virus 1, UniProt Q7ZJM1); test: Inhibition of strand transfer activity of HIV-1 integrase using [gamma-32P]-labeled DNA as substrate
T1 sequence (Q7ZJM1 whole entry): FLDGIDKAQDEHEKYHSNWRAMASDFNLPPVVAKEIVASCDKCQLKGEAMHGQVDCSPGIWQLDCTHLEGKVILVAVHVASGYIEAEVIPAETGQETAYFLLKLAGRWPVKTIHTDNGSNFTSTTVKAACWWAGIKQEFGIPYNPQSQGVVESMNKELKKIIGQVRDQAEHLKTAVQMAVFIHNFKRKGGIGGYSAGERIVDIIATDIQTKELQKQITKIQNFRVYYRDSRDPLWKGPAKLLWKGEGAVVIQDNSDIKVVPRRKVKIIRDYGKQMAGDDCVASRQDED
Method in brief: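 Gel-based assay with radiolabelled oligonucleotide substrate and Mg2+ cofactor, measuring strand transfer by recombinant HIV-1 integrase. IC50 determined.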

[10] = system: Human immunodeficiency virus 1; test: Ratio of EC50 for raltegravir-resistant HIV-1 harboring integrase N155H mutant infected in human HOS cells to EC50 for HIV-1 harboring integrase wild type integrase infected in human HOS cells; type: functional
[11] = molecular target: T1, Human immunodeficiency virus type 1 integrase
[12] = system: Human immunodeficiency virus 1; test: Ratio of EC50 for INSTI-resistant HIV-1 harboring integrase R263K mutant infected in human HOS cells to EC50 for HIV-1 harboring integrase wild type integrase infected in human HOS cells; type: functional
[13] = system: Human immunodeficiency virus 1; test: Ratio of EC50 for INSTI-resistant HIV-1 harboring integrase G118R mutant infected in human HOS cells to EC50 for HIV-1 harboring integrase wild type integrase infected in human HOS cells; type: functional
[14] = system: Human immunodeficiency virus 1; test: Antiviral activity against INSTI-resistant HIV-1 harboring integrase R263K mutant infected in human HOS cells pretreated with compound for 3 hrs by single-round HIV-1 infectivity assay; type: functional, organism-based; conditions: Human immunodeficiency virus 1, HOS
Method in brief: (§1)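 VSV-g-pseudotyped single-round HIV-1 luciferase vector (WT or mutant IN) made in 293T cells by calcium phosphate transfection, supernatant harvested at 48 h. HOS cells were seeded the day before, then pretreated with compound, 11 serial dilutions from 10 μM to 0.0005 μM, at 37 °C for 3 h. Virus was added and cells kept 48 h at 37 °C. Luciferase was read and normalised to infectivity without compound.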

[15] = system: Human immunodeficiency virus 1; test: Antiviral activity against INSTI-resistant HIV-1 harboring integrase G118R mutant infected in human HOS cells pretreated with compound for 3 hrs by single-round HIV-1 infectivity assay; type: functional, organism-based; conditions: Human immunodeficiency virus 1, HOS; method in brief: as §1
[16] = molecular target: Human immunodeficiency virus type 1 reverse transcriptase (Human immunodeficiency virus 1) (UniProt Q72547); test: Inhibition of HIV-1 DNA-dependent DNA polymerase activity of reverse transcriptase after 60 mins by agarose gel electrophoresis
[17] = molecular target: Human immunodeficiency virus type 1 reverse transcriptase (Human immunodeficiency virus 1) (UniProt Q72547); test: Inhibition of HIV-1 reverse transcriptase RNase H activity-mediated -8 cleavage assessed as retention of -17 cleavage at 10 uM by agarose gel electrophoresis
[18] = system: Human immunodeficiency virus 1; test: Antiviral activity against HIV-1 harboring wild type integrase infected in human HOS cells pretreated with compound for 3 hrs by single-round HIV-1 infectivity assay in presence of 5% fetal bovine serum; type: functional, organism-based; conditions: Human immunodeficiency virus 1, HOS; method in brief: as §1
[19] = system: Human immunodeficiency virus 1; test: Antiviral activity against HIV-1 harboring wild type integrase infected in human HOS cells pretreated with compound for 3 hrs by single-round HIV-1 infectivity assay in presence of 15% fetal bovine serum; type: functional, organism-based; conditions: Human immunodeficiency virus 1, HOS; method in brief: as §1
[20] = system: Human immunodeficiency virus 1; test: Antiviral activity against HIV-1 harboring wild type integrase infected in human HOS cells pretreated with compound for 3 hrs by single-round HIV-1 infectivity assay in presence of 10% fetal bovine serum; type: functional, organism-based; conditions: Human immunodeficiency virus 1, HOS; method in brief: as §1

Row | SMILES | EC50 [1] | EC50 [2] | Ratio EC50 [4] | selectivity ratio [5] | EC50 [6] | Retention_time [7] | EC50 [8] | CC50 (HOS) | IC50 [9] | IC50 [11] | other results
1 | O=C(NCc1ccc(F)cc1F)c1c(N2CCOCC2)c2cccnc2n(O)c1=O | 1200 nM | 6920 nM | 1.5 | 7 | 1800 nM | 20.5 min | 3730 nM | 8400 nM | 79 nM | 77000 nM | Ratio EC50 [3]: 6; Ratio EC50 [10]: 3
2 | O=C(NCc1ccc(F)cc1F)c1c(Nc2ccccc2)c2cccnc2n(O)c1=O | 14 nM | – | – | – | – | 20.2 min | – | > 250000 nM | 18 nM | 6900 nM | –
3 | CCOC(=O)[C@@H]1CCCN1c1c(C(=O)NCc2ccc(F)cc2F)c(=O)n(O)c2ncccc12 | 590 nM | – | 3 | 31 | 1660 nM | 12.5 min | – | 18000 nM | 310 nM | 86000 nM | –
4 | O=C(NCc1ccc(F)cc1F)c1c(NCCO)c2cccnc2n(O)c1=O | 5.2 nM | 43 nM | 0.88 | 4620 | 4.6 nM | 21.6 min | 25 nM | 24000 nM | 10 nM | 550 nM | Ratio EC50 [12]: 5; Ratio EC50 [13]: 5; EC50 [14]: 26 nM; Ratio EC50 [3]: 8; EC50 [15]: 27 nM; Ratio EC50 [10]: 5
5 | O=C(NCc1ccc(F)cc1F)c1c(NCCc2ccccc2)c2cccnc2n(O)c1=O | 14 nM | – | – | – | – | 22 min | – | > 250000 nM | 50 nM | 8000 nM | –
6 | O=C(NCc1ccc(F)cc1F)c1c(Nc2ccc3c(c2)Cc2ccccc2-3)c2cccnc2n(O)c1=O | 171 nM | – | 3 | > 1460 | – | 21.3 min | – | > 250000 nM | 840 nM | 46000 nM | –
7 | C[C@@H]1CCO[C@H]2Cn3cc(C(=O)NCc4ccc(F)cc4F)c(=O)c(O)c3C(=O)N12 [DOLUTEGRAVIR] | 1.6 nM | 5.8 nM | – | – | 4.3 nM | – | 3.6 nM | – | – | – | EC50 [14]: 11 nM; EC50 [15]: 13 nM
8 | CC(=O)OCCNc1c(C(=O)NCc2ccc(F)cc2F)c(=O)n(O)c2ncccc12 | 4.5 nM | 35 nM | 1 | > 55600 | 4.8 nM | 23.6 min | 3.1 nM | > 250000 nM | 27 nM | 5300 nM | Ratio EC50 [12]: 4; Ratio EC50 [13]: 10; inhibition [16]: Active; EC50 [14]: 16 nM; inhibition [17]: Active; EC50 [18]: 4.5 nM; Ratio EC50 [3]: 8; EC50 [19]: 4.5 nM; EC50 [15]: 44 nM; Ratio EC50 [10]: 0.69; EC50 [20]: 4.5 nM
9 | COC(=O)[C@H](CO)Nc1c(C(=O)NCc2ccc(F)cc2F)c(=O)n(O)c2ncccc12 | 9.7 nM | – | – | – | – | 15.9 min | – | > 250000 nM | 8.4 nM | 5800 nM | –
10 | Nc1c(C(=O)NCc2ccc(F)cc2F)c(=O)n(O)c2ncccc12 | 1.1 nM | – | – | – | – | 19.5 min | – | > 250000 nM | – | – | inhibition [16]: Active; EC50 [14]: 6.4 nM; inhibition [17]: Active; EC50 [18]: 1.1 nM; EC50 [19]: 1.1 nM; EC50 [15]: 16 nM; EC50 [20]: 1.1 nM
11 | COC(=O)[C@@H](C)Nc1c(C(=O)NCc2ccc(F)cc2F)c(=O)n(O)c2ncccc12 | 11.3 nM | 89 nM | – | – | 8.1 nM | 26.4 min | – | > 250000 nM | – | – | –
12 | O=C(NCc1ccc(F)cc1F)c1c(NC2CCCCCC2)c2cccnc2n(O)c1=O | 12 nM | 35 nM | 0.55 | 5670 | 6.6 nM | 25.8 min | 14 nM | 68000 nM | 460 nM | 13000 nM | Ratio EC50 [3]: 3; Ratio EC50 [10]: 1
13 | CCCCCNc1c(C(=O)NCc2ccc(F)cc2F)c(=O)n(O)c2ncccc12 | 7.4 nM | – | – | – | – | 23.7 min | – | 94000 nM | 24 nM | 8200 nM | –
14 | COC(=O)[C@H](C)Nc1c(C(=O)NCc2ccc(F)cc2F)c(=O)n(O)c2ncccc12 | 4.2 nM | – | – | – | – | 26.4 min | – | – | – | – | –
15 | COC(=O)[C@H](Nc1c(C(=O)NCc2ccc(F)cc2F)c(=O)n(O)c2ncccc12)c1ccccc1 | 7.4 nM | – | – | – | – | 26.3 min | 22 nM | – | – | – | –
16 | CNc1c(C(=O)NCc2ccc(F)cc2F)c(=O)n(O)c2ncccc12 | 3.1 nM | – | – | – | – | 26.4 min | – | > 250000 nM | 27 nM | 3700 nM | –
17 | Nc1ccc(-c2ccc(Nc3c(C(=O)NCc4ccc(F)cc4F)c(=O)n(O)c4ncccc34)cc2)cc1 | 6.3 nM | – | 16 | > 39700 | – | 15.6 min | – | > 250000 nM | 130 nM | 80000 nM | –
18 | COC(=O)[C@@H](Nc1c(C(=O)NCc2ccc(F)cc2F)c(=O)n(O)c2ncccc12)c1ccccc1 | – | – | – | – | – | 22.6 min | – | > 250000 nM | – | – | –
19 | CN(C)c1c(C(=O)NCc2ccc(F)cc2F)c(=O)n(O)c2ncccc12 | 268 nM | 6800 nM | 1 | 49 | 273 nM | 21.6 min | 2300 nM | 13000 nM | 87 nM | 21000 nM | Ratio EC50 [3]: 25; Ratio EC50 [10]: 9
20 | O=C(NCc1ccc(F)cc1F)c1c(NCCCCc2ccccc2)c2cccnc2n(O)c1=O | 50 nM | 243 nM | 0.8 | 2040 | 40 nM | 26.7 min | 116 nM | 102000 nM | 280 nM | 12000 nM | Ratio EC50 [3]: 5; Ratio EC50 [10]: 2
21 | COC(=O)[C@@H](CO)Nc1c(C(=O)NCc2ccc(F)cc2F)c(=O)n(O)c2ncccc12 | 14.2 nM | – | – | – | – | 20.5 min | – | – | 13 nM | 4400 nM | –
22 | O=C(NCc1ccc(F)cc1F)c1c(Nc2ccc(-c3ccccc3)cc2)c2cccnc2n(O)c1=O | 372 nM | – | 1 | > 672 | – | 22.8 min | – | > 250000 nM | 340 nM | 52000 nM | –
23 | NCCNc1c(C(=O)NCc2ccc(F)cc2F)c(=O)n(O)c2ncccc12 | 35 nM | – | – | – | – | 25.9 min | – | 9600 nM | 39 nM | 4500 nM | –
24 | N#Cc1ccc(-c2ccc(Nc3c(C(=O)NCc4ccc(F)cc4F)c(=O)n(O)c4ncccc34)cc2)cc1 | 123 nM | – | 3 | > 2030 | – | 22.3 min | – | > 250000 nM | 130 nM | 70000 nM | –
25 | CC(C)Nc1c(C(=O)NCc2ccc(F)cc2F)c(=O)n(O)c2ncccc12 | 7.2 nM | – | – | – | – | 17 min | – | > 250000 nM | 16 nM | 1800 nM | –
